Assay results as given in publication PMC9290503 (British Journal of Clinical Pharmacology, 2021).

How the values were obtained:
[1] = Study 1001 single-rising-dose plasma pharmacokinetics; format: in vivo, human; details: for AUC0–24, mean (CV%) / AUC0–∞, mean (CV%) / t max, median (range) / t ½z, mean (CV%): plasma, Study 1001
[2] = Study 1001 single-dose urine pharmacokinetics; format: in vivo, human; details: for Aet, mean (CV%) / CLR, mean (CV%) / fe,t, mean (CV%): urine, Study 1001
[3] = Study 1003 MRD cohorts plasma pharmacokinetics; format: in vivo, human; details: for AUC0–24, mean (CV%) / AUC0–∞, mean (CV%) / C max, mean (CV%) / t max, median (range) / t ½z, mean (CV%): plasma
[4] = Study 1003 MRD cohorts urine pharmacokinetics; format: in vivo, human; details: for Aet, mean (CV%) / CLR, mean (CV%) / fe,t, mean (CV%): urine, non‐Japanese
In short: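 Urine was collected pre-dose and over 0–6, 6–12 and 12–24 h on Days 1 and 10 of once-daily oral dosing. Free base was measured by validated UPLC–MS/MS after protein precipitation (calibration 1–2000 ng mL−1; LLOQ 1 ng mL−1). Noncompartmental analysis used nominal intervals; values below LLOQ were treated as zero.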

[5] = Study 1003 CSF pharmacokinetics at steady state; format: in vivo, human; details: 60 mg q.d.
[6] = Safety and tolerability, Study 1001; format: in vivo, human
In short: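 Double-blind, placebo-controlled single oral doses (5–60 mg) in healthy adults aged 18–55, given after at least 10 h fasting, with sentinel dosing in the first cohort. Monitored AEs, physical and neurological exams, vital signs, flagged clinical labs and 12-lead ECG. TEAEs counted from first dose to 30 days after. Semen analysis and serum FSH, LH, testosterone and inhibin B were taken at baseline and one or two spermatogenic cycles post-dose. Follow-up to day 60 (±2).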

[7] = system: mouse model of Kabuki syndrome; details: ref [7], cited from earlier work
[8] = system: rodent models of neurodevelopmental disorder; details: two rodent models of neurodevelopmental disorder; ref [8]; cited from earlier work
[9] = preliminary toxicology studies in animals; no reference given; cited from earlier work
human LSD1 = details: targets the catalytic FAD in the LSD1 active site; no reference given; cited from earlier work
[10] = 20 mg q.d., non‐Japanese, Day 1
[11] = 20 mg q.d., non‐Japanese, Day 10
[12] = 60 mg q.d., non‐Japanese, Day 1
[13] = 60 mg q.d., non‐Japanese, Day 10
[14] = 160 mg q.d., non‐Japanese, Day 1
[15] = 160 mg q.d., non‐Japanese, Day 10
[16] = after multiple dosing (20–160 mg)

## Cl.O=C(NC1CCOCC1)c1csc([C@@H]2C[C@H]2NCC2CC2)c1 [TAK‐418]
[1]; healthy volunteers, across both studies and doses
  t ½z: 3.13 to 5.36 h
[1]; single oral dose 5 mg
  AUC0–24, mean (CV%): 89.3 (41.1) h*ng mL^−1
  AUC0–∞, mean (CV%): 92.2 (43.3) h*ng mL^−1
  t max, median (range): 1.00 (0.98–1.02) h
  t ½z, mean (CV%): 3.133 (14.8) h
[1]; single oral dose 15 mg
  AUC0–24, mean (CV%): 295.8 (21.5) h*ng mL^−1
  AUC0–∞, mean (CV%): 302.2 (21.8) h*ng mL^−1
  t max, median (range): 1.00 (1.00–2.00) h
  t ½z, mean (CV%): 4.375 (9.0) h
[1]; single oral dose 30 mg, fasted
  AUC0–24, mean (CV%): 646.3 (7.9) h*ng mL^−1
  AUC0–∞, mean (CV%): 661.3 (7.9) h*ng mL^−1
  t max, median (range): 1.00 (0.50–1.00) h
  t ½z, mean (CV%): 4.772 (11.0) h
[1]; single oral dose 40 mg
  AUC0–24, mean (CV%): 690.2 (24.0) h*ng mL^−1
  AUC0–∞, mean (CV%): 700.0 (24.5) h*ng mL^−1
  t max, median (range): 1.25 (1.00–1.52) h
  t ½z, mean (CV%): 3.868 (12.7) h
[1]; single oral dose 60 mg
  AUC0–24, mean (CV%): 1553.5 (29.4) h*ng mL^−1
  AUC0–∞, mean (CV%): 1584.3 (29.9) h*ng mL^−1
  t max, median (range): 1.00 (1.00–1.00) h
  t ½z, mean (CV%): 4.220 (14.9) h
[2]; 20–160 mg dose range, single dose (Tables 3 and 4)
  renal clearance: 5.81 to 8.68 L/h
[2]; after 20–160 mg dosing, single dose (Tables 3 and 4)
  recovered unchanged from urine: 13.3–19.5%
[2]; single oral dose 30 mg, fasted
  Aet, mean (CV%): 5.708 (13.0) mg
  CLR, mean (CV%): 8.683 (16.3) L h^−1
  fe,t, mean (CV%): 19.022 (13.0) %
[2]; single oral dose 40 mg
  Aet, mean (CV%): 5.333 (18.8) mg
  CLR, mean (CV%): 8.173 (38.1) L h^−1
  fe,t, mean (CV%): 13.335 (18.8) %
[2]; single oral dose 60 mg
  Aet, mean (CV%): 11.677 (35.2) mg
  CLR, mean (CV%): 7.242 (13.4) L h^−1
  fe,t, mean (CV%): 19.472 (35.2) %
[2]; within 24 hours
  recovered unchanged from urine: Approximately 20%
[3]; 20 mg q.d.
  PK linearity point estimate, Day 10 AUC0–24 compared with Day 1 AUC0–∞: 1.29
[3]; 20 mg, Day 1
  AUC0–24, Japanese vs non‐Japanese participants: 1.21 fold
[3]; 20 mg, Day 10 steady state
  AUC0–24, Japanese compared with non‐Japanese participants: approximately the same
[3]; 60 mg q.d.
  PK linearity point estimate, Day 10 AUC0–24 compared with Day 1 AUC0–∞: 1.13
[3]; 160 mg q.d.
  PK linearity point estimate, Day 10 AUC0–24 compared with Day 1 AUC0–∞: 1.06
[3]; 20–160 mg q.d.
  mean terminal disposition phase half‐life (t ½z) at steady state: 4.35 to 5.36 h
[3]; Day 10, 20–160 mg q.d.
  median t max at steady state: 1.00 to 1.26 h
[3]; 20 mg q.d., Japanese, Day 1
  AUC0–24, mean (CV%): 610.3 (14.4) h*ng mL^−1
  AUC0–∞, mean (CV%): 619.0 (14.8) h*ng mL^−1
  C max, mean (CV%): 154.7 (6.0) ng mL^−1
  t max, median (range): 1.00 (0.50–1.50) h
[3]; 20 mg q.d., Japanese, Day 10
  AUC0–24, mean (CV%): 677.3 (10.9) h*ng mL^−1
  C max, mean (CV%): 171.3 (6.0) ng mL^−1
  t max, median (range): 1.00 (1.00–1.50) h
  t ½z, mean (CV%): 4.350 (14.4) h
[3]; [10]
  AUC0–24, mean (CV%): 503.3 (32.9) h*ng mL^−1
  AUC0–∞, mean (CV%): 515.3 (33.4) h*ng mL^−1
  C max, mean (CV%): 85.2 (33.8) ng mL^−1
  t max, median (range): 1.75 (1.00–3.00) h
[3]; [11]
  AUC0–24, mean (CV%): 668.2 (34.2) h*ng mL^−1
  C max, mean (CV%): 117.8 (30.1) ng mL^−1
  t max, median (range): 1.26 (1.00–2.00) h
  t ½z, mean (CV%): 4.997 (10.1) h
[3]; [12]
  AUC0–24, mean (CV%): 1445.5 (24.4) h*ng mL^−1
  AUC0–∞, mean (CV%): 1476.7 (25.4) h*ng mL^−1
  C max, mean (CV%): 276.0 (21.6) ng mL^−1
  t max, median (range): 1.50 (1.00–4.00) h
[3]; [13]
  AUC0–24, mean (CV%): 1660.5 (25.4) h*ng mL^−1
  C max, mean (CV%): 307.2 (17.0) ng mL^−1
  t max, median (range): 1.250 (1.00–3.00) h
  t ½z, mean (CV%): 4.923 (17.8) h
[3]; [14]
  AUC0–24, mean (CV%): 3747.3 (6.4) h*ng mL^−1
  AUC0–∞, mean (CV%): 3822.0 (5.7) h*ng mL^−1
  C max, mean (CV%): 679.3 (28.8) ng mL^−1
  t max, median (range): 1.50 (1.00–3.00) h
[3]; [15]
  AUC0–24, mean (CV%): 4058.3 (6.1) h*ng mL^−1
  C max, mean (CV%): 697.7 (14.7) ng mL^−1
  t max, median (range): 1.00 (1.00–1.50) h
  t ½z, mean (CV%): 5.357 (8.7) h
[4]; [16]
  renal clearance: 5.12 to 7.81 L/h
  renal excretion: 15.45–20.06%
[4]; 20 mg q.d., Day 1
  Aet, mean (CV%): 2.858 (25.1) mg
  CLR, mean (CV%): 5.813 (16.4) L h^−1
  fe,t, mean (CV%): 14.283 (25.1) %
[4]; 20 mg q.d., Day 10
  Aet, mean (CV%): 3.090 (28.4) mg
  CLR, mean (CV%): 5.120 (38.2) L h^−1
  fe,t, mean (CV%): 15.453 (28.4) %
[4]; 60 mg q.d., Day 1
  Aet, mean (CV%): 11.423 (28.4) mg
  CLR, mean (CV%): 8.365 (41.5) L h^−1
  fe,t, mean (CV%): 19.050 (28.4) %
[4]; 60 mg q.d., Day 10
  Aet, mean (CV%): 11.087 (31.1) mg
  CLR, mean (CV%): 6.740 (25.1) L h^−1
  fe,t, mean (CV%): 18.475 (31.1) %
[4]; 160 mg q.d., Day 1
  Aet, mean (CV%): 28.500 (11.0) mg
  CLR, mean (CV%): 7.583 (4.9) L h^−1
  fe,t, mean (CV%): 17.800 (11.0) %
[4]; 160 mg q.d., Day 10
  Aet, mean (CV%): 32.067 (37.3) mg
  CLR, mean (CV%): 7.807 (32.7) L h^−1
  fe,t, mean (CV%): 20.060 (37.2) %
[5]; Day 10, CV% 24.7
  mean C max in CSF: 85.20 ng mL^ −1
[5]; Day 10, CV% 26.5
  mean AUC0–24 in CSF: 611.0 ng·h/mL
[6]; 23 male participants
  semen parameters or serum hormone levels: no clinically relevant changes
[6]; Study 1001
  laboratory test results, vital signs or electrocardiogram readings: No clinically significant changes
  nausea, most common TAK‐418‐related TEAE: reported in one participant administered TAK‐418 15 mg and another administered TAK‐418 40 mg
  serious AEs, suicidal ideation/behaviour, deaths: no serious AEs (SAEs), suicidal ideation/behaviour or deaths were reported
[6]; one at 15 mg (unrelated), one at 40 mg (study‐drug related)
  testicular pain: two men given TAK‐418 reported testicular pain
[6]; single dose 5–60 mg while fasting, 13 participants
  participants reporting TEAEs: 43%
[6]; single dose up to 60 mg
  severity of TEAEs: mild
[6]; single dose, n = 3
  upper respiratory tract infection (most common TEAE): 10%
[7]; after 2 weeks of treatment, compared with vehicle control
  visuospatial learning and memory defects: visuospatial learning and memory defects were rescued
[7]; mouse model of Kabuki syndrome
  H3K4 histone modification defects: rescued H3K4 histone modification defects
  adult neurogenesis in the hippocampus: dose‐dependently normalized adult neurogenesis in the hippocampus
[8]
  autism symptoms: improved autism symptoms
[9]
  toxicology findings: testicular findings in a single species
Human LSD1
  inhibition of LSD1 activity: irreversibly inhibits the activity of human LSD1
